# Data published in PubChem BioAssay AID688 (PCMD, 2007).
# Hit rate of the full screen: of about 27,000 compounds, about 250 (0.93%) were called active.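 Rule for the calls: active = mutant luminescence inhibited past about 50% while wild type luminescence and mutant growth stay under set limits (limit read from the data); inconclusive = mutant versus wild type luminescence inhibition gap past a set limit; inactive = the rest.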 The entries come from a sample that favours actives as a whole.
# Test: GCN4-lacZ reporter reduction in eIF2B-epsilon mutant yeast, primary screen, S. cerevisiae, eIF2B-epsilon R284H, Beta-Glo luminescence (AID 688)
# Settings: growth inhibition: measured here: mutant yeast growth, toxicity, concentration not given here; inhibition: stronger effect = higher value, screened at 25 µM (by protocol)
# Summary of the method: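 material = yeast eIF2B-epsilon R284H mutant carrying GCN4–beta-galactosidase fusion | schedule = 16 h growth with compound at 30 °C, 90 min Beta-Glo step | measured by = luminescence and A595 | compound dosing = one concentration, 25 µM, 0.25% DMSO | read-out basis = % inhibition of reporter signal and growth versus controls | buffer or medium = YPD medium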
SMILES,growth inhibition [%],inhibition
CCCC(C)C(=O)Nc1ccc(NC(C)=O)cc1 (configuration not stated),2.78,11.4% (inactive)
CCOc1ccc(S(=O)(=O)NCC2CCCO2)cc1 (configuration not stated),5.88,10.3% (inactive)
CC(C)(C)NC(=O)Cn1c(SCC(=O)Nc2nccs2)nc2ccccc21,-29.4,0.21% (inactive)
CCC(=O)N(Cc1cc2cc(OC)ccc2[nH]c1=O)c1ccccc1C,3.45,5.99% (inactive)
COc1ccccc1-n1nnnc1S(=O)(=O)Cc1ccc(Cl)cc1,-20.6,24.8% (inactive)
CCOc1ccc(NC(=O)CN2CCN(CC(=O)Nc3ccc(OC)cc3)CC2)cc1,9.09,-13.6% (inactive)
CCCC(=O)N(CCc1ccccc1)Cc1nc2ccccc2c(=O)[nH]1,19,-3.55% (inactive)
Cc1cccc(NC(=O)/C(=C\c2ccco2)NC(=O)c2ccccc2)c1,10.8,15.4% (inactive)
O=C1c2ccccc2C(=O)N1CCCc1nc(-c2ccccc2)no1,-5.56,-17.2% (inactive)
CCOC(=O)c1c(N)sc(C(C)=O)c1C,19.1,2.16% (inactive)
CCOC(=O)CSc1nnc(CNc2ccc(F)cc2)o1,3.45,19.4% (inactive)
Cc1cc(C)n(-c2cc(Oc3ccccc3)ncn2)n1,-5.56,0% (inactive)
Cc1cccc2c(=O)n3c(nc12)CCCCC3,25.8,13.2% (inactive)
Oc1ccc2ccc3cccc[n+]3c2c1,-4.35,53.1% (active)
CCOc1ccc(N=C2SC(C(=O)O)CC(=O)N2C)cc1 (configuration not stated),12,24.2% (inactive)
CC(C)C(=O)Nc1nnc(Sc2ccc(N(C)C)cc2)s1,-33.3,-11.6% (inactive)
Cc1nc(N2CCOCC2)nc2c1CCCC2,15,16.9% (inactive)
CCCCNS(=O)(=O)c1ccc(S(=O)(=O)n2cnc3ccccc32)cc1,-31.6,-22.7% (inactive)
Cn1c(Cc2cccc3ccccc23)nnc1SCC(=O)N1CCN(c2cccc(Cl)c2)CC1,2.78,15.8% (inactive)
COc1cc(OC)nc(NC(=O)CCl)n1,-16.7,3.82% (inactive)
CCCCOC(=O)Cn1c(=N)n(CCN(CC)CC)c2ccccc21,19.4,17.1% (inactive)
COc1ccccc1NC(=O)CC(NCCN(C)C)C(=O)O (configuration not stated),18.9,15.2% (inactive)
CN(C(=O)COc1ccccc1)c1nnc(-c2ccncc2)s1,,10.2% (inactive)
COc1ccccc1N=C1SC(C)CN1C(=O)C1CCC1 (configuration not stated),4.55,26.9% (inactive)
